Test results as given in the EternaBench riboswitch data.

Key:
[1] = test system: MS2 coat protein; assay: apparent Kd, MS2 coat protein; higher = weaker binding; RNA-MaP array; theophylline 2 mM where present
How it was run: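 Green signal from SNAP-549-labelled MS2 coat protein was normalised to red-channel RNA signal and to the median Fmax of control clusters. The protein was titrated from 0.7 or 1.5 nM, doubling to 3 µM, without and then with constant ligand, over designs transcribed by stalled E. coli RNA polymerase on Illumina sequencing-chip clusters, in 100 mM Tris-HCl pH 7.5, 80 mM KCl, 4 mM MgCl2, BSA, DTT, yeast tRNA and Tween-20. The apparent Kd is the median of filtered per-cluster binding-curve fits.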

[2] = test system: MS2 coat protein; assay: apparent Kd, MS2 coat protein; higher = weaker binding; RNA-MaP array
How it was run: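 Incubations were done at room temperature with fluorescently labeled MS2 coat protein at 1.5 nM to 3 μM and designed RNAs transcribed on an Illumina sequencing chip from sequenced DNA templates, with or without input ligand. Apparent Kd is the median of binding curves fitted for each cluster. Designs with fewer than 10 measured clusters were excluded.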

[3] = designed as: OFF switch for theophylline, no ligand
[4] = ligand present: theophylline, designed as: OFF switch for theophylline
[5] = designed as: ON switch for theophylline, no ligand
[6] = ligand present: theophylline, designed as: ON switch for theophylline
[7] = designed as: ON switch for flavin mononucleotide, no ligand
[8] = ligand present: flavin mononucleotide, designed as: ON switch for flavin mononucleotide
[9] = designed as: OFF switch for flavin mononucleotide, no ligand
[10] = ligand present: flavin mononucleotide, designed as: OFF switch for flavin mononucleotide

| Sequence | apparent Kd [1, 3] [nM] | apparent Kd [1, 4] [nM] | apparent Kd [1, 5] [nM] | apparent Kd [1, 6] [nM] | further results |
| --- | --- | --- | --- | --- | --- |
| UCGACAGUGAACGAUACCAGCGUCACGUGGCCGGUGGUCACAUGAGGAUCACCCAUGUAACGCCCUUGGCAGCGUGCACGUAUCA | 20.6 | 182 |  |  |  |
| AACAUGAGGAUUGAUACCAGUCCAUGAGGAUCACAUGAGGAUCACCCAUGUGGAACAUGAGGCCCUUGGCAGCAGUACAACAUGA |  |  | 15.6 | 11 |  |
| GUAUGGAAACAUACUAGGGUAUCGUGAGAUACCAGUACAGAAAUGUACCCUUGGCAGCUCGCGCAUACAUGAGGAUCACCCAUGU | 18.8 | 29.3 |  |  |  |
| ACAUGAGGAUCACCCAUGUUCCUCGCCGAUACCAGUGAAGAAUUACGCCCUUGGCAGCGGAAUGAGUGUUUUGGAGAUGAGGUAC | 62.4 | 107 |  |  |  |
| CCUAGCACACAUGAUACCAGCGACAUGAGGAUCACCCAUGUACGGCGUGUAUCGCAAGGUUGCCCUUGGCAGCAUGAUAGUGCUG | 14.4 | 182 |  |  |  |
| UAAAACAUGAGGAUCACCCAUGUAAAUGAUACCAGAGUGAUGAUCCUCCCUUGGCAGCAUAACGCUGAUUGAUUACAAUCAGCGA |  |  | 95.9 | 267 |  |
| GAAACGUAGGUGGAGCGGUGAAAUGGCGAUACCAGCGUGGAAACAUGCCCUUGGCAGCGUUAGAACAUGAGGAUCACCCAUGUUU | 13.3 | 58.2 |  |  |  |
| AGCACAUGAGGAUCACCCAUGUGAGGUGAUACCAGUGAGAAGAAGCACCCUUGGCAGCACUUGGGUACAUGAGGAUCACCCAUGU | 58.9 | 169 |  |  |  |
| UGCGUACAUGAGGAUCACCCAUGUAUAGAUACCAGUCACCCAUGUGGCCCUUGGCAGCUAACAUGAGGAUCACUACAUGAGGAUC | 34.5 | 141 |  |  |  |
| UUAUUUAUAAUGGAUACCAGUAUAAUGGCCGCAAAUCCUGACAUGAGGAUCACCCAUGUAUGCCCUUGGCAGCUGUUAUGGGUUU | 41.1 | 57.6 |  |  |  |
| CUUGUCGUAACUGAUACCAGUGUACUGACAUGAGGAUCACCCAUGUUGGGUUUUGUUGUACACCCUUGGCAGCAGAAUCGAUAAG | 73.8 | 121 |  |  |  |
| ACAUGAGGAUCACCCAUGUAAAUCCUCGAUACCAGCCAAAGGAGAGGCCCUUGGCAGCGGAAAGGCCGGGUAUAAAUGUCCGGCC |  |  | 134 | 126 |  |
| AACCGAGGCUAUCCUCUCCGCCUAUGUGAUACCAGAAUAAUUUUAUUCCCUUGGCAGCAUGACAUGAGGAUCACCCAUGUCUCUU |  |  | 17.6 | 20.3 |  |
| ACAUGUCUUAUAGAUACCAGACAGGACAUGAGGAUCACCCAUGUAAUGUAUACAUGCAGAGUCCCUUGGCAGCUAAGGUCAUAGA |  |  | 77.6 | 66.3 |  |
| AGUACACGAACUGAUACCAGCCGGACAUGAGGAUCACCCAUGUCCUACCUCUGUUCGGUUGGCCCUUGGCAGCAGUUCGUGUACA |  |  | 81.6 | 121 |  |
| UAAAACAUGAGGAUCACCCAUGUAAUUGAUACCAGAGUGAUGAUCCUCCCUUGGCAGCAAAUAACGCAUUGGAAACAAUGCGAAA |  |  | 56.4 | 189 |  |
| AGACAUGAGGAUCACCCAUGUAGCAUGGAUACCAGAUGUAGAUUAGUCCCUUGGCAGCUGUGGUAAAGUGAUGCAUUGCUCCUAG | 49.2 | 47.4 |  |  |  |
| UAUAUUGUGAUGGAUACCAGCAGAGAAAACGUUUAUCCUAACAUGAGGAUCACCCAUGUAUGCCCUUGGCAGCUGUUGUGAUAUA | 71.4 | 46.9 |  |  |  |
| UCCUCAUGGCAUGAUACCAGACCUAACAUGAGGAUCACCCAUGUAUCAGGCAAUUGUUACGUCCCUUGGCAGCAUGUAUGCCGAC |  |  | 70.2 | 138 |  |
| GGUAGCAGGACUGAUACCAGUCCAGCGAAUCAUACGACGCAACAUGAGGAUCACCCAUGUGACCCUUGGCAGCAGUCUGCUACCG |  |  | 25.4 | 12.8 |  |

| Sequence | apparent Kd [1, 3] [nM] | apparent Kd [1, 4] [nM] | apparent Kd [1, 5] [nM] | apparent Kd [1, 6] [nM] | further results |
| --- | --- | --- | --- | --- | --- |
| UGGCAGGAGUGAUCCUCCUGCCAAGGUGAUACCAGCAUCGAAAGAUGCCCUUGGCAGCACCAACAUGAGGAUCACCCAUGUAAUA |  |  | 108 | 47.9 |  |
| ACAUGAGGAUCACCCAUGUUCCUCAUUGAUACCAGUGAAUUUAGACGCCCUUGGCAGCGAGUUUUUUAAGAAGAAGUUUUUUUUU | 421 | 1110 |  |  |  |
| AUAUUAGACCUGGAUACCAGCGACAUGAGGAUCACCCAUGUAUGUGCAUCUGCCAUGAUAUGCCCUUGGCAGCCACCGAGGUCGU | 11.4 | 19.1 |  |  |  |
| UGUAACAUGAGGAUCACCCAUGUGAGUGAUACCAGACUAGUAUUAGUCCCUUGGCAGCACGUUGGGCGAGUGUAUAGUCUAUGCG |  |  | 112 | 110 |  |
| ACAUGAGGAUCACCCAUGUUCCUCAUUGAUACCAGUGAAUUUAGACGCCCUUGGCAGCGAGUUUUUGAAGAAGAAGUUUUUUUUU | 545 | 1080 |  |  |  |
| AGCGACAUGCAUGAUACCAGCUACAUGAGGAUCACCCAUGUACGUCAGUAAUGACUGUGUAGCCCUUGGCAGCAUAGAGCAUGUA | 17.5 | 44.5 |  |  |  |
| AGUAAUCUAACAGAUACCAGACGGUAUAUAACAUGAGGAUCACCCAUGUCUUGGGUGUACGUCCCUUGGCAGCUGAAAAUGAUAA |  |  | 567 | 383 |  |
| GAGCUGAUGUAGAGCCUUUAGUUCUGAGAUACCAGUACAGAAAUGUACCCUUGGCAGCUCAGCUUUACAUGAGGAUCACCCAUGU | 19 | 23.7 |  |  |  |
| GCUGGGUGCGCAAGGACCUGGCGUUGCGAUACCAGCACGGUAACGUGCCCUUGGCAGCGCACAUGAGGAUCACCCAUGUGGUGCG | 24.6 | 329 |  |  |  |
| CUCUGGUGCUGAGUGAGUGUCGUGACUGAUACCAGAUGCCUUUACAUCCCUUGGCAGCAGUACAUGAGGAUCACCCAUGUAUUCC | 22.1 | 182 |  |  |  |
| ACAUGAGGAUCACCCAUGUUCCUCUUUGAUACCAGUGAGUUGUUUCGCCCUUGGCAGCGAGUUUUUUUUUUUUUGUUUUGUUUGG | 274 | 390 |  |  |  |
| GAUAGUUGAUGGGAUACCAGCCUACACAUGAGGAUCACCCAUGUGAUUCGUGUACGACUGGGCCCUUGGCAGCCCAUAUUGUGUA |  |  | 107 | 55.1 |  |
| GAUGAACAUACUGAUACCAGUGUACUGACAUGAGGAUCACCCAUGUUGGGUUUUGUUGUACACCCUUGGCAGCAGAAUGUUUAUC | 72.2 | 78.9 |  |  |  |
| CUCUUCCGGAAGGAUACCAGCUACAUGAGGAUCACCCAUGUAGGAGCGGGUUUCUAAUGUAGCCCUUGGCAGCCUUAGCCCGUCG | 17.6 | 60.7 |  |  |  |
| AGACAUGAGGAUCACCCAUGUAGCAUGGAUACCAGAUGUAGAUUUAUCCCUUGGCAGCUGUGGUAAAGUGAUGCAUUGCUCCUAG | 37.8 | 42.2 |  |  |  |
| ACAUACUUGGGAGGAUAUAUGUUCGUACGCUCGAUAGAAGGCCCAGAAGUAUAAGACAUGAGGAUCACCCAUGUGGCAAGCGUU |  |  |  |  | apparent Kd [2, 7]: 11.4 nM; apparent Kd [2, 8]: 8.78 nM |
| GACAGCAUCCGAGGAUAUAUGUACGUAAUCAAACCACAUGAGGAUCACCCAUGUCCUCUAGGUUCAUAGAAGGCGGUUUAGCGU |  |  |  |  | apparent Kd [2, 9]: 455 nM; apparent Kd [2, 10]: 750 nM |
| GAAUGGAAAGGAUAUCGCUGUUCUGACAUGAGGAUCACCCAUGUACGUGUUAGCUUGUUUCGAGAAGGUUCCACUC |  |  |  |  | apparent Kd [2, 9]: 15.6 nM; apparent Kd [2, 10]: 21.8 nM |
| UUCACGGGCACGGCCGCCACUAACCAACAUGAGGAUCACCCAUGUGUAUUGGACGACCUCUUUGCUAGGACCGGGUGUAUGGUUC |  |  |  |  | apparent Kd ([2]; designed as: OFF switch for tryptophan, no ligand): 24.8 nM; apparent Kd ([2]; ligand present: tryptophan, designed as: OFF switch for tryptophan): 30.5 nM |
| ACCCGACAUGAGGAUCACCCAUGUGGUUUCGGUCGAGGAUAUUCAAUCUGAAUUAUGUAGGAAGAAGGCGAUACCC |  |  |  |  | apparent Kd [2, 7]: 173 nM; apparent Kd [2, 8]: 78 nM |
